Assay results: ChEMBL document CHEMBL1133763, “Synthesis and immunosuppressive activity of novel prodigiosin derivatives” (J Med Chem, 2000)
≈ marks a conversion by molar mass, not a printed value.

These compounds were tested on Mus musculus (assay: Dose able to reduce by 50% the thickness increase compared to controls by DTH Assay on mice after daily dose by ip route for 6 days). Conditions: 144 h.
Format: functional
Procedure, shortened: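 Female C57Bl/6 mice, 8-9 weeks, primed iv with 1 × 105 SRBC in saline; footpad challenge 5 days later with 1 × 108 SRBC. Compound in Cremophor ELP/ethanol (6.5:3.5) given ip daily for 6 days from priming day at several doses. Footpad swelling by dial micrometer 24 h post-challenge; ED50 = dose halving swelling increase; 10 animals/group, ≥3 experiments.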

Row | Compound | ED50 [mg/kg]
1 | CCCCCCCCCCCC1=N/C(=C\c2[nH]c(-c3ccc[nH]3)cc2OCc2ccccc2)C=C1 | 1.1
2 | CCCCCCCCCCCC1=N/C(=C\c2[nH]c(-c3ccc[nH]3)cc2OCC)C=C1 | 1.2
3 | CCCCCCCCCCCC1=N/C(=C\c2[nH]c(-c3ccc[nH]3)cc2OCCC)C=C1 | 1
4 | CCCCCCCCCCCCCC1=N/C(=C\c2[nH]c(-c3ccc[nH]3)cc2OC)C=C1 | 0.8
5 | CCCCCCCCCCCC1=N/C(=C\c2[nH]c(-c3ccc[nH]3)cc2OCCCC)C=C1 | 1.5
6 | CCCCCCCCCCCC1=N/C(=C\c2[nH]c(-c3ccc[nH]3)cc2OC)C=C1 [UNDECYLPRODIGININE] | 0.6

What follows are compounds tested on Mus musculus (assay: The Toxicity of compound was measured by DTH Assay on mice after giving compound daily by ip route for 6 days at different doses). Conditions: in vivo, 144 h.
Format: organism-based
Procedure, shortened: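 Female C57Bl/6 mice, 8-9 weeks old, were primed iv with 1 × 10^5 SRBC and challenged in the footpad with 1 × 10^8 SRBC five days later. Compound in Cremophor ELP/ethanol (6.5:3.5 v:v) was given ip daily for 6 days from priming. Value is the minimal daily dose causing weight loss, hair ruffling or occasionally death, as mean ± SD of ≥3 experiments, 10 mice/group.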

Row | Compound | Toxicity [mg/kg]
7 | CCCCCCCCCCCC1=N/C(=C\c2[nH]c(-c3ccc[nH]3)cc2OCc2ccccc2)C=C1 | 5
8 | CCCCCCCCCCCC1=N/C(=C\c2[nH]c(-c3ccc[nH]3)cc2OCC)C=C1 | 2
9 | CCCCCCCCCCCC1=N/C(=C\c2[nH]c(-c3ccc[nH]3)cc2OCCC)C=C1 | 2
10 | CCCCCCCCCCCCCC1=N/C(=C\c2[nH]c(-c3ccc[nH]3)cc2OC)C=C1 | 1.5
11 | CCCCCCCCCCCC1=N/C(=C\c2[nH]c(-c3ccc[nH]3)cc2OCCCC)C=C1 | 3
12 | CCCCCCCCCCCC1=N/C(=C\c2[nH]c(-c3ccc[nH]3)cc2OC)C=C1 [UNDECYLPRODIGININE] | 1

Organism: Mus musculus
Test: The concentration inhibiting 50% cell proliferation of murine Splenocytes induced by the mitogen Concanavalin A of mice
Format: functional
Conditions: not given
Procedure, shortened: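 Spleens from C57Bl/6 mice; splenocytes at 4 × 10^5 cells/well in triplicate with Con A 1.7 µg/mL and varying compound concentrations in complete RPMI 1640. 72 h at 37 °C, 5% CO2; [3H]thymidine 0.2 µCi/well during final 18 h; uptake counted by scintillation. IC50 from % inhibition of cpm versus control; mean ± SD of ≥3 experiments.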

Row | Compound | IC50 [ng/mL]
13 | COc1cc(-c2ccc[nH]2)[nH]c1/C=C1/C=C2CCCCC2=N1 | 18.5 (≈ 0.0631 µM)
14 | CC1=N/C(=C\c2[nH]c(-c3ccc(C)[nH]3)cc2OCc2ccccc2)C=C1 | 4.1 (≈ 0.0119 µM)
15 | CCCCCC1=N/C(=C\c2[nH]c(-c3ccc[nH]3)cc2OC)C=C1 | 20 (≈ 0.0646 µM)
16 | CCCCCCCCCCCC1=N/C(=C\c2[nH]c(-c3ccc(C(C)=O)[nH]3)cc2OC)C=C1 | 100 (≈ 0.23 µM)
17 | CCCCCCCCCCCC1=N/C(=C\c2[nH]c(-c3cccs3)cc2OCc2ccccc2)C=C1 | > 1000
18 | C1=C(OCc2ccccc2)/C(=C/c2ccc[nH]2)N=C1c1ccc[nH]1 | 15.3 (≈ 0.0485 µM)
19 | CCCCCCCCCCCC1=N/C(=C\c2[nH]c(-c3ccc[nH]3)cc2OCc2ccccc2)C=C1 | 24.2 (≈ 0.0515 µM)
20 | CCCCCCCCCCCC1=N/C(=C\c2[nH]c(-c3ccc[nH]3)cc2OCC)C=C1 | 1.8 (≈ 0.00442 µM)
21 | CCCCCCCCCCC1=N/C(=C\c2[nH]c(-c3ccc[nH]3)cc2OCc2ccccc2)C=C1 | 13 (≈ 0.0285 µM)
22 | CCCCCC1=N/C(=C\c2[nH]c(-c3ccc[nH]3)cc2OCc2ccccc2)C=C1 | 4.9 (≈ 0.0127 µM)
23 | CCCCCCCCCCCCCCCC1=N/C(=C\c2[nH]c(-c3ccc[nH]3)cc2OC)C=C1 | 16.3 (≈ 0.0362 µM)
24 | C1=C/C(=C/c2[nH]c(-c3ccc[nH]3)cc2OCc2ccccc2)N=C1CC1CCCCC1 | 2.1 (≈ 0.0051 µM)
25 | COc1cc(-c2ccc[nH]2)[nH]c1/C=C1/C=CC(CCCCCC(=O)N2CCOCC2)=N1 | > 1000
26 | COc1cc(-c2ccc[nH]2)[nH]c1/C=C1/C=CC(CCCCCCF)=N1 | 7.4 (≈ 0.0217 µM)
27 | CC1=N/C(=C\c2[nH]c(-c3ccc[nH]3)cc2OCc2ccccc2)C=C1 | 7.9 (≈ 0.024 µM)
28 | CCCCCCCCCCCC1=N/C(=C\c2[nH]c(-c3ccc[nH]3)cc2OCCC)C=C1 | 5.6 (≈ 0.0133 µM)
29 | CCCCCCCCCCCCCC1=N/C(=C\c2[nH]c(-c3ccc[nH]3)cc2OC)C=C1 | 1.4 (≈ 0.00332 µM)
30 | CCCCCCCCCCCC1=N/C(=C\c2[nH]c(-c3ccc[nH]3)cc2OC)C=C1 [UNDECYLPRODIGININE] | 2 (≈ 0.00508 µM)

What follows are compounds tested on B16 (assay: Cytotoxicity, ability to inhibit viability of murine resting lymphocytes, murine B16 melanoma cells and human K562 erythroleukemia cells by 50% by […]). Conditions: Mus musculus.
Format: functional, cell-based
Procedure, shortened: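 Murine resting lymphocytes (4 × 10^5 cells/well), murine B16 melanoma and human K562 cells (1 × 10^5 cells/well each) seeded in triplicate with a range of compound concentrations in complete RPMI 1640 (10% inactivated FCS); DMSO stocks at 2 mg/mL diluted at use. MTT added for last 4 h of 48 h culture; formazan dissolved in HCl–2-propanol, OD 570/690 nm; IC50 from % inhibition versus control.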

Row | Compound | IC50 [µg/mL]
31 | COc1cc(-c2ccc[nH]2)[nH]c1/C=C1/C=C2CCCCC2=N1 | 0.12 (≈ 0.409 µM)
32 | CC1=N/C(=C\c2[nH]c(-c3ccc(C)[nH]3)cc2OCc2ccccc2)C=C1 | 0.077 (≈ 0.224 µM)
33 | CCCCCC1=N/C(=C\c2[nH]c(-c3ccc[nH]3)cc2OC)C=C1 | 0.079 (≈ 0.255 µM)
34 | CCCCCCCCCCCC1=N/C(=C\c2[nH]c(-c3ccc(C(C)=O)[nH]3)cc2OC)C=C1 | > 1
35 | CCCCCCCCCCCC1=N/C(=C\c2[nH]c(-c3cccs3)cc2OCc2ccccc2)C=C1 | > 1
36 | C1=C(OCc2ccccc2)/C(=C/c2ccc[nH]2)N=C1c1ccc[nH]1 | 0.181 (≈ 0.574 µM)
37 | CCCCCCCCCCCC1=N/C(=C\c2[nH]c(-c3ccc[nH]3)cc2OCc2ccccc2)C=C1 | 3.74 (≈ 7.96 µM)
38 | CCCCCCCCCCCC1=N/C(=C\c2[nH]c(-c3ccc[nH]3)cc2OCC)C=C1 | 0.193 (≈ 0.474 µM)
39 | CCCCCCCCCCC1=N/C(=C\c2[nH]c(-c3ccc[nH]3)cc2OCc2ccccc2)C=C1 | 0.97 (≈ 2.13 µM)
40 | CCCCCC1=N/C(=C\c2[nH]c(-c3ccc[nH]3)cc2OCc2ccccc2)C=C1 | 0.083 (≈ 0.215 µM)
41 | CCCCCCCCCCCCCCCC1=N/C(=C\c2[nH]c(-c3ccc[nH]3)cc2OC)C=C1 | 1.24 (≈ 2.75 µM)
42 | C1=C/C(=C/c2[nH]c(-c3ccc[nH]3)cc2OCc2ccccc2)N=C1CC1CCCCC1 | 0.151 (≈ 0.367 µM)
43 | COc1cc(-c2ccc[nH]2)[nH]c1/C=C1/C=CC(CCCCCC(=O)N2CCOCC2)=N1 | > 1
44 | COc1cc(-c2ccc[nH]2)[nH]c1/C=C1/C=CC(CCCCCCF)=N1 | 0.172 (≈ 0.504 µM)
45 | CC1=N/C(=C\c2[nH]c(-c3ccc[nH]3)cc2OCc2ccccc2)C=C1 | 0.083 (≈ 0.252 µM)
46 | CCCCCCCCCCCC1=N/C(=C\c2[nH]c(-c3ccc[nH]3)cc2OCCC)C=C1 | 0.322 (≈ 0.764 µM)
47 | CCCCCCCCCCCCCC1=N/C(=C\c2[nH]c(-c3ccc[nH]3)cc2OC)C=C1 | 0.282 (≈ 0.669 µM)
48 | CCCCCCCCCCCC1=N/C(=C\c2[nH]c(-c3ccc[nH]3)cc2OCCCC)C=C1 | 1.51 (≈ 3.47 µM)
49 | CCCCCCCCCCCC1=N/C(=C\c2[nH]c(-c3ccc[nH]3)cc2OC)C=C1 [UNDECYLPRODIGININE] | 0.106 (≈ 0.269 µM)

Each compound was assayed on B16 (assay: Selectivity index was evaluated). Conditions: not given.
Format: functional, Mus musculus
Procedure, shortened: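 Ratio of mean IC50 for MTT viability in K562, B16 and resting lymphocytes (averaged over the three) to IC50 for Con A-stimulated splenocyte proliferation.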

Row | Compound | Selectivity index
50 | COc1cc(-c2ccc[nH]2)[nH]c1/C=C1/C=C2CCCCC2=N1 | 6
51 | CCCCCC1=N/C(=C\c2[nH]c(-c3ccc[nH]3)cc2OC)C=C1 | 4
52 | C1=C(OCc2ccccc2)/C(=C/c2ccc[nH]2)N=C1c1ccc[nH]1 | 12
53 | CCCCCCCCCCCC1=N/C(=C\c2[nH]c(-c3ccc[nH]3)cc2OCc2ccccc2)C=C1 | 155
54 | CCCCCCCCCCCC1=N/C(=C\c2[nH]c(-c3ccc[nH]3)cc2OCC)C=C1 | 107
55 | CCCCCCCCCCC1=N/C(=C\c2[nH]c(-c3ccc[nH]3)cc2OCc2ccccc2)C=C1 | 75
56 | CCCCCC1=N/C(=C\c2[nH]c(-c3ccc[nH]3)cc2OCc2ccccc2)C=C1 | 17
57 | CCCCCCCCCCCCCCCC1=N/C(=C\c2[nH]c(-c3ccc[nH]3)cc2OC)C=C1 | 76
58 | C1=C/C(=C/c2[nH]c(-c3ccc[nH]3)cc2OCc2ccccc2)N=C1CC1CCCCC1 | 72
59 | COc1cc(-c2ccc[nH]2)[nH]c1/C=C1/C=CC(CCCCCCF)=N1 | 23
60 | CC1=N/C(=C\c2[nH]c(-c3ccc[nH]3)cc2OCc2ccccc2)C=C1 | 10
61 | CCCCCCCCCCCC1=N/C(=C\c2[nH]c(-c3ccc[nH]3)cc2OCCC)C=C1 | 58
62 | CCCCCCCCCCCCCC1=N/C(=C\c2[nH]c(-c3ccc[nH]3)cc2OC)C=C1 | 201
63 | CCCCCCCCCCCC1=N/C(=C\c2[nH]c(-c3ccc[nH]3)cc2OCCCC)C=C1 | 133
